Test results as given in article PMC9069315 (Acta Pharmaceutica Sinica. B, 2021).
Substitutions are numbered along the chain they refer to. Where “and” joins values, the source holds several entries; their conditions need not be identical. Equal entries are not always repeated.

Legend:
P-glycoprotein (P-gp) = P-glycoprotein (P-gp) (Mus musculus, UniProt P21447); test: Effect of P-gp on brain uptake; format: in vivo; details: male ICR mice
How it was run: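 Male ICR mice (20 ± 2 g, 4–5 weeks) were given the P-gp inhibitor cyclosporine A 60 min before the radioligand. Radioactivity in brain and blood was measured and the brain-to-blood ratio derived, n = 5–8 per group, means ± SD. Groups were compared by independent two-tailed Student's t test.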

[1] = Biodistribution in male ICR mice; format: in vivo, mouse; details: i.v.
How it was run: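 Male ICR mice (20 ± 2 g, 4–5 weeks) received the radiotracer, and tissues were sampled at the listed times after injection. Uptake is given as percentage of injected dose per gram of tissue (% ID/g), as means ± SD, n = 5.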

σ2 receptors [2] = molecular target: T1, σ2 receptors (Mus musculus, UniProt Q8VD00); test: Blocking experiments in male ICR mice; format: in vivo; details: 30 min p.i.
T1 sequence (Q8VD00 1-176): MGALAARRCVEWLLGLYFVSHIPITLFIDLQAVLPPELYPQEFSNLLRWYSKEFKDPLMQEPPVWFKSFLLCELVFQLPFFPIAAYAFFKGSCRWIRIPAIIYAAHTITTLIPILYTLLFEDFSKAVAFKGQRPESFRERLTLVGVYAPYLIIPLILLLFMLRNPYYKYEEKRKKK
How it was run: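 Male ICR mice (20 ± 2 g, 4–5 weeks) were pre-dosed 5 min before about 280 kBq of radiotracer, with either unlabeled compound (0.1 mL, 3 μmol/kg) or CM398 (0.1 mL; 3, 5, 10 or 20 μmol/kg). Tissues were taken at 30 min p.i. Brain uptake (% ID/g) and brain-to-blood ratio were compared with unblocked controls.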

σ2 receptor [3] = molecular target: T2, σ2 receptor (Rattus norvegicus, UniProt Q5U3Y7); details: cited from earlier work
T2 sequence (Q5U3Y7 1-176): T1 sequence (Q8VD00 1-176) with L4V, A5T, L26M, V33L, L71F, A105V, L118I, V127I, S136N, Y169F

[4] = In vivo metabolic stability in ICR mice; design: species or system mouse; details: 30 min after injection, radio-HPLC
How it was run: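 ICR mice were injected with radiotracer (0.2 mL, 33.3 MBq). Brain and pancreas were dissected at 30 min, processed, and analysed by radio-HPLC for the intact-tracer fraction versus radioactive metabolites.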

[5] = In vitro stability in saline and mouse serum; format: in vitro ADME; details: 2 h
σ2 receptors [6] = molecular target: T1, σ2 receptors; test: Ex vivo autoradiography in mouse brain; details: baseline, 30 min p.i., male ICR mice
σ2 receptor [7] = molecular target: T2, σ2 receptor; test: Micro-PET/CT imaging in Sprague-Dawley rats; format: in vivo; details: SD rats, CM398 10 μmol/kg 5 min before tracer, after 30 min
How it was run: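 Male SD rats (200 ± 10 g, 6–7 weeks) were injected intravenously with radiotracer, and a dynamic 120-min micro-PET/CT scan followed. Scans were run at baseline or with CM398 (10 μmol/kg) blocking. Whole-brain and regional time–activity curves were expressed as SUV, n = 3 per condition for whole brain; images were summed over 30–45 min.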

[8] = cyclosporine A 60 min before tracer, 2 min p.i., P < 0.05
[9] = CM398 5 μmol/kg 5 min before tracer
[10] = unlabeled compound 3 μmol/kg 5 min before tracer

Chain of P-glycoprotein (P-gp) (P21447 whole entry): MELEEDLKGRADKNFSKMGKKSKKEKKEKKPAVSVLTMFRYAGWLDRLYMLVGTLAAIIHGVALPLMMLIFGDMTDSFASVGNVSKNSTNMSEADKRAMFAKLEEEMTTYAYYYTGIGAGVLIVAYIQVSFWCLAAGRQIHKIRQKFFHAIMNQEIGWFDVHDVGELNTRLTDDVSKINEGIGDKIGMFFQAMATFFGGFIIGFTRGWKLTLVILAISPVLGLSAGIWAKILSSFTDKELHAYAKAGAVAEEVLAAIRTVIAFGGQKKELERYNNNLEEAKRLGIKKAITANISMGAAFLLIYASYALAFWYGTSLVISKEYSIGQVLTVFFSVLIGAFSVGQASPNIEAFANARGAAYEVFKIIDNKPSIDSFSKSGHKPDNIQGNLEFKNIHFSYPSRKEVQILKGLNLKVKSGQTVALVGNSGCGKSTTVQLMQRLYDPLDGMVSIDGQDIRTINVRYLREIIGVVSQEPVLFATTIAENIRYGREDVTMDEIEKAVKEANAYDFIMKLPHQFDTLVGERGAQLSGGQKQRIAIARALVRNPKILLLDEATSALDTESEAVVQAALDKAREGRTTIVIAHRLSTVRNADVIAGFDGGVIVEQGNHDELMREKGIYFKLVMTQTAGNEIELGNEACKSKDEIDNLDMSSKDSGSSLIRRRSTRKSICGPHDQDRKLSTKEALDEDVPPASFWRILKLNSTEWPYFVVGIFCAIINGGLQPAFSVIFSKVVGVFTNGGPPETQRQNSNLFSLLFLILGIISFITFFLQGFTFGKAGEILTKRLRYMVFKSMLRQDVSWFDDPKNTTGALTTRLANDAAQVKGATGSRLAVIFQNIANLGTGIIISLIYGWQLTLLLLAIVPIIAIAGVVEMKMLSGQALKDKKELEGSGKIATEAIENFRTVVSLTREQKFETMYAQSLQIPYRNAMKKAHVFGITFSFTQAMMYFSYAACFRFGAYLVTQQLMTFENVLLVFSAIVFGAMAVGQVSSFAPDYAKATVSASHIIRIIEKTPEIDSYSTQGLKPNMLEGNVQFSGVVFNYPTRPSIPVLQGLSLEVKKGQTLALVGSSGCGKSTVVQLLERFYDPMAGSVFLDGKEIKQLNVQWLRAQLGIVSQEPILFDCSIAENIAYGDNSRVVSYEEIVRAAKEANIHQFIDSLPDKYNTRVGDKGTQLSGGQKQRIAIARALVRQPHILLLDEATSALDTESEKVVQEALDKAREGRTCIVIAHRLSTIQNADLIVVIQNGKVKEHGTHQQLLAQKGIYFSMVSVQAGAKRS

- Increase in brain-to-blood ratio with cyclosporine A (P-glycoprotein (P-gp); [8]): 35%
- Increase in initial brain uptake with cyclosporine A (P-glycoprotein (P-gp); [8]): 49%
- Change in blood uptake with cyclosporine A (P-glycoprotein (P-gp); cyclosporine A 60 min before tracer, 2 min p.i., P > 0.05): slight increase without significance
- Blood uptake ([1]; 2 min p.i.): 2.39 ± 0.36 % ID/g
- Bone uptake ([1]; 2 min p.i.): 2.59 ± 0.66 % ID/g
- Brain uptake ([1]; 2 min p.i.): 4.44 ± 0.59 % ID/g
- Brain/Blood ratio ([1]; 2 min p.i.): 1.87 ± 0.13
- Heart uptake ([1]; 2 min p.i.): 21.57 ± 1.58 % ID/g
- Kidney uptake ([1]; 2 min p.i.): 18.89 ± 2.48 % ID/g
- Liver uptake ([1]; 2 min p.i.): 3.24 ± 0.67 % ID/g
- Lung uptake ([1]; 2 min p.i.): 108.47 ± 20.11 % ID/g
- Muscle uptake ([1]; 2 min p.i.): 4.38 ± 0.99 % ID/g
- Pancreas uptake ([1]; 2 min p.i.): 8.74 ± 0.29 % ID/g
- Small intestine uptake ([1]; 2 min p.i.): 6.21 ± 0.81 % ID/organ
- Spleen uptake ([1]; 2 min p.i.): 5.01 ± 1.80 % ID/g
- Stomach uptake ([1]; 2 min p.i.): 1.21 ± 0.14 % ID/organ
- Blood uptake ([1]; 15 min p.i.): 0.70 ± 0.08 % ID/g
- Bone uptake ([1]; 15 min p.i.): 3.02 ± 0.45 % ID/g
- Brain uptake ([1]; 15 min p.i.): 4.95 ± 0.36 % ID/g
- Brain/Blood ratio ([1]; 15 min p.i.): 7.2 and 7.21 ± 1.36
- Heart uptake ([1]; 15 min p.i.): 11.23 ± 0.91 % ID/g
- Kidney uptake ([1]; 15 min p.i.): 18.40 ± 2.45 % ID/g
- Liver uptake ([1]; 15 min p.i.): 6.13 ± 0.94 % ID/g
- Lung uptake ([1]; 15 min p.i.): 36.37 ± 6.47 % ID/g
- Muscle uptake ([1]; 15 min p.i.): 3.74 ± 0.33 % ID/g
- Pancreas uptake ([1]; 15 min p.i.): 12.75 ± 2.12 % ID/g
- Small intestine uptake ([1]; 15 min p.i.): 7.27 ± 0.88 % ID/organ
- Spleen uptake ([1]; 15 min p.i.): 7.51 ± 1.17 % ID/g
- Stomach uptake ([1]; 15 min p.i.): 1.52 ± 0.19 % ID/organ
- Blood uptake ([1]; 30 min p.i.): 0.48 ± 0.08 % ID/g
- Bone uptake ([1]; 30 min p.i.): 4.50 ± 0.38 % ID/g
- Brain uptake ([1]; 30 min p.i.): 5.04 ± 0.67 % ID/g
- Brain/Blood ratio ([1]; 30 min p.i.): 10.6 and 10.57 ± 1.86 and 10.57
- Heart uptake ([1]; 30 min p.i.): 7.55 ± 1.30 % ID/g
- Kidney uptake ([1]; 30 min p.i.): 20.61 ± 1.80 % ID/g
- Liver uptake ([1]; 30 min p.i.): 8.69 ± 0.44 % ID/g
- Lung uptake ([1]; 30 min p.i.): 17.93 ± 2.42 % ID/g
- Muscle uptake ([1]; 30 min p.i.): 3.90 ± 0.23 % ID/g
- Pancreas uptake ([1]; 30 min p.i.): 18.93 ± 2.95 % ID/g
- Small intestine uptake ([1]; 30 min p.i.): 10.80 ± 0.36 % ID/organ
- Spleen uptake ([1]; 30 min p.i.): 9.93 ± 1.43 % ID/g
- Stomach uptake ([1]; 30 min p.i.): 1.54 ± 0.20 % ID/organ
- Blood uptake ([1]; 60 min p.i.): 0.42 ± 0.05 % ID/g
- Bone uptake ([1]; 60 min p.i.): 4.64 ± 1.57 % ID/g
- Brain uptake ([1]; 60 min p.i.): 4.43 ± 0.39 % ID/g
- Brain/Blood ratio ([1]; 60 min p.i.): 10.6 and 10.56 ± 0.83
- Heart uptake ([1]; 60 min p.i.): 3.49 ± 0.62 % ID/g
- Kidney uptake ([1]; 60 min p.i.): 17.40 ± 3.97 % ID/g
- Liver uptake ([1]; 60 min p.i.): 10.97 ± 0.95 % ID/g
- Lung uptake ([1]; 60 min p.i.): 9.95 ± 1.62 % ID/g
- Muscle uptake ([1]; 60 min p.i.): 3.01 ± 0.51 % ID/g
- Pancreas uptake ([1]; 60 min p.i.): 22.66 ± 3.36 % ID/g
- Small intestine uptake ([1]; 60 min p.i.): 10.73 ± 1.27 % ID/organ
- Spleen uptake ([1]; 60 min p.i.): 11.35 ± 2.85 % ID/g
- Stomach uptake ([1]; 60 min p.i.): 1.39 ± 0.27 % ID/organ
- Blood uptake ([1]; 120 min p.i.): 0.42 ± 0.03 % ID/g
- Bone uptake ([1]; 120 min p.i.): 5.57 ± 0.53 % ID/g
- Brain uptake ([1]; 120 min p.i.): 3.41 ± 0.13 % ID/g
- Brain/Blood ratio ([1]; 120 min p.i.): 8.11 ± 0.37
- Heart uptake ([1]; 120 min p.i.): 2.76 ± 0.41 % ID/g
- Kidney uptake ([1]; 120 min p.i.): 12.36 ± 0.81 % ID/g
- Liver uptake ([1]; 120 min p.i.): 11.9 ± 1.52 % ID/g
- Lung uptake ([1]; 120 min p.i.): 7.53 ± 1.07 % ID/g
- Muscle uptake ([1]; 120 min p.i.): 3.01 ± 0.27 % ID/g
- Pancreas uptake ([1]; 120 min p.i.): 24.21 ± 1.57 % ID/g
- Small intestine uptake ([1]; 120 min p.i.): 10.88 ± 0.38 % ID/organ
- Spleen uptake ([1]; 120 min p.i.): 10.51 ± 0.37 % ID/g
- Stomach uptake ([1]; 120 min p.i.): 1.22 ± 0.13 % ID/organ
- Blocking effect of CM398 (5 μmol/kg), Brain (σ2 receptors [2]; [9]): 39%
- Blocking effect of CM398 (5 μmol/kg), Brain/Blood (σ2 receptors [2]; [9]): 75%
- Self-blocking effect, Brain (σ2 receptors [2]; [10]): 58%
- Self-blocking effect, Brain/Blood (σ2 receptors [2]; [10]): 90%
- Parent compound fraction of radioactivity in brain [4]: ≥ 95%
- Parent compound fraction of radioactivity in pancreas ([4]; n = 3): ~10%
- RCP after incubation (in vitro stability) ([5]; mouse serum, 37 °C): > 99%
- RCP after incubation (in vitro stability) ([5]; saline, ambient temperature): > 99%
- Radioactivity distribution in the mouse brain (ex vivo autoradiography) (σ2 receptors [6]): widely and heterogeneously distributed
- Reduction of radiotracer accumulation in the whole-brain (micro-PET) (σ2 receptor [7]): > 60%
SMILES: COc1cc2c(cc1OC)CN(CCCCn1ccc3c(OCC[18F])cccc31)C2 [[^18F]9, 1-(4-(5,6-dimethoxyisoindolin-2-yl)butyl)-4-(2-[^18F]fluoroethoxy)-1H-indole]
- P-gp substrate (P-glycoprotein (P-gp); cyclosporine A 50 mg/kg 60 min before tracer, 50 mg/kg): moderate P-gp substrates and moderate P-gp substrate and Yes
- Ki (σ2 receptor [3]; read-out: Ki (σ2)): 1.79 ± 0.86 nM
- Ki (σ1)/Ki (σ2) (σ2 receptor [3]; subtype selectivity): 207
